Laboratory results published in ChEMBL document CHEMBL1132569.

Columns and labels:
[1] = molecular target: Muscarinic acetylcholine receptor M3 (Homo sapiens) (UniProt P20309); assay: Cooperativity with NMS at human muscarinic acetylcholine receptor M3
Summary of the method: (§1)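 Equilibrium ³H-NMS binding in CHO membranes expressing human m1–m5 receptors was measured with and without ACh, alone and with three agent concentrations. Data were converted to affinity ratios, meaning apparent primary-ligand affinity with agent divided by affinity without it.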

[2] = molecular target: T1, Muscarinic acetylcholine receptor M4 (Homo sapiens) (UniProt P08173); assay: Binding affinity at the unliganded human muscarinic acetylcholine receptor M4 was estimated as log affinity (log1/M)
T1 sequence (whole entry): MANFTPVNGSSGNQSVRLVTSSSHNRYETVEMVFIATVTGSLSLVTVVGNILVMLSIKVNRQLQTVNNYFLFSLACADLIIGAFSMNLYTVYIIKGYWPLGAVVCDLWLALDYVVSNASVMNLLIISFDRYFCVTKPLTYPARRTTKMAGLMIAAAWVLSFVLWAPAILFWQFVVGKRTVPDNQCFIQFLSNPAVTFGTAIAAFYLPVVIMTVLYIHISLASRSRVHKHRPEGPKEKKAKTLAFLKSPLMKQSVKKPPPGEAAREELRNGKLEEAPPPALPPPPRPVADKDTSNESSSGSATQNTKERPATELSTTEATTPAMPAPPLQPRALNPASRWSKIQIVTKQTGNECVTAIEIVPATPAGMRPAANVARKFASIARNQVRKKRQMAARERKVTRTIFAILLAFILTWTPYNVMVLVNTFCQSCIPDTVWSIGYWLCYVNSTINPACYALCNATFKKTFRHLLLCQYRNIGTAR
Summary of the method: (§2)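 Equilibrium runs were ≥2 h with 2 × 10⁻⁴ M GTP and 0.1–0.7 nM ³H-NMS. Nonspecific binding was defined with 10⁻⁶ M QNB, and bound ligand was filtered and counted. Log affinities came from semiquantitative plus off-rate, quantitative equilibrium, or nonequilibrium assays, fitted by nonlinear least squares to the allosteric ternary complex model.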

[3] = molecular target: T1, Muscarinic acetylcholine receptor M4 (Homo sapiens); assay: Cooperativity with NMS at human muscarinic acetylcholine receptor M4; summary of the method: as §1
[4] = molecular target: T1, Muscarinic acetylcholine receptor M4 (Homo sapiens); assay: Cooperativity with acetylcholine at human muscarinic acetylcholine receptor M4; summary of the method: as §1
[5] = molecular target: T1, Muscarinic acetylcholine receptor M4 (Homo sapiens); assay: Binding affinity at the NMS liganded human muscarinic acetylcholine receptor M4 was estimated as log affinity (log1/M); summary of the method: as §2
[6] = molecular target: T2, Muscarinic acetylcholine receptor M1 (Homo sapiens) (UniProt P11229); assay: Binding affinity at the unliganded human muscarinic acetylcholine receptor M1 was estimated as log affinity (log1/M); summary of the method: as §2
T2 sequence (whole entry): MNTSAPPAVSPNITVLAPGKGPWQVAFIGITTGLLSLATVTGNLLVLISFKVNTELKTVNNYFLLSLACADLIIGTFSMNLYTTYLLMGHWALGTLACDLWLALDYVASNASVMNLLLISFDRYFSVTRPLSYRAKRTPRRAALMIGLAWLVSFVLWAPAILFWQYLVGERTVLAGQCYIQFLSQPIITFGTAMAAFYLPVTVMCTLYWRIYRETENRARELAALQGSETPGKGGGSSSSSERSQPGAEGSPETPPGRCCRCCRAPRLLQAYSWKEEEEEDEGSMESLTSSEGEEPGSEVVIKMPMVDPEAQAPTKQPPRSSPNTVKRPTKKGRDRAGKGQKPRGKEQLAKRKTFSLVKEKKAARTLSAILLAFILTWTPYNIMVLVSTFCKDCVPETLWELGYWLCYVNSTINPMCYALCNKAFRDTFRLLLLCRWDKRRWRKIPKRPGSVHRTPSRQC

[7] = molecular target: Muscarinic acetylcholine receptor M3 (Homo sapiens) (UniProt P20309); assay: Binding affinity at the unliganded human muscarinic acetylcholine receptor M3 was estimated as log affinity (log1/M); summary of the method: as §2
[8] = molecular target: T3, Muscarinic acetylcholine receptor M2 (Homo sapiens) (UniProt P08172); assay: Cooperativity with NMS at human muscarinic acetylcholine receptor M2; summary of the method: as §1
T3 sequence (whole entry): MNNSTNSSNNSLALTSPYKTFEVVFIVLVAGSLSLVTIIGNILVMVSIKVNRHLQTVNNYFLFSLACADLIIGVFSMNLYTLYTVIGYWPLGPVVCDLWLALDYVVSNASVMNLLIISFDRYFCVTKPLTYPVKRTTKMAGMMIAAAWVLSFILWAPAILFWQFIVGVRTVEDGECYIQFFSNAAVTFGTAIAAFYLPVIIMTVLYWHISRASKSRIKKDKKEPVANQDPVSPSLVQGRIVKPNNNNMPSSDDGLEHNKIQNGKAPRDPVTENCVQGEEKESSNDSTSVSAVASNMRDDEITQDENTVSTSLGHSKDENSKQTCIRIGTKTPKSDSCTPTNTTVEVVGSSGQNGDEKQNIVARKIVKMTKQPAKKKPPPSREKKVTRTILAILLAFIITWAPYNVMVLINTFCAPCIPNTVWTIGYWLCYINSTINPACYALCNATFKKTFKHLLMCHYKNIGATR

[9] = molecular target: T3, Muscarinic acetylcholine receptor M2 (Homo sapiens); assay: Binding affinity at the NMS liganded human muscarinic acetylcholine receptor M2 was estimated as log affinity (log1/M); summary of the method: as §2
[10] = molecular target: T2, Muscarinic acetylcholine receptor M1 (Homo sapiens); assay: Cooperativity with acetylcholine at human muscarinic acetylcholine receptor M1; summary of the method: as §1
[11] = molecular target: T2, Muscarinic acetylcholine receptor M1 (Homo sapiens); assay: Binding affinity at the NMS liganded human muscarinic acetylcholine receptor M1 was estimated as log affinity (log1/M); summary of the method: as §2
[12] = molecular target: Muscarinic acetylcholine receptor M3 (Homo sapiens) (UniProt P20309); assay: Binding affinity at the NMS liganded human muscarinic acetylcholine receptor M3 was estimated as log affinity (log1/M); summary of the method: as §2
[13] = molecular target: T3, Muscarinic acetylcholine receptor M2 (Homo sapiens); assay: Cooperativity with acetylcholine at human muscarinic acetylcholine receptor M2; summary of the method: as §1
[14] = molecular target: Muscarinic acetylcholine receptor M3 (Homo sapiens) (UniProt P20309); assay: Cooperativity with acetylcholine at human muscarinic acetylcholine receptor M3; summary of the method: as §1
[15] = molecular target: T2, Muscarinic acetylcholine receptor M1 (Homo sapiens); assay: Cooperativity with NMS at human muscarinic acetylcholine receptor M1; summary of the method: as §1
[16] = molecular target: T3, Muscarinic acetylcholine receptor M2 (Homo sapiens); assay: Binding affinity at the unliganded human muscarinic acetylcholine receptor M2 was estimated as log affinity (log1/M); summary of the method: as §2

Muscarinic acetylcholine receptor M3 (Homo sapiens), sequence (P20309 whole entry, looked up): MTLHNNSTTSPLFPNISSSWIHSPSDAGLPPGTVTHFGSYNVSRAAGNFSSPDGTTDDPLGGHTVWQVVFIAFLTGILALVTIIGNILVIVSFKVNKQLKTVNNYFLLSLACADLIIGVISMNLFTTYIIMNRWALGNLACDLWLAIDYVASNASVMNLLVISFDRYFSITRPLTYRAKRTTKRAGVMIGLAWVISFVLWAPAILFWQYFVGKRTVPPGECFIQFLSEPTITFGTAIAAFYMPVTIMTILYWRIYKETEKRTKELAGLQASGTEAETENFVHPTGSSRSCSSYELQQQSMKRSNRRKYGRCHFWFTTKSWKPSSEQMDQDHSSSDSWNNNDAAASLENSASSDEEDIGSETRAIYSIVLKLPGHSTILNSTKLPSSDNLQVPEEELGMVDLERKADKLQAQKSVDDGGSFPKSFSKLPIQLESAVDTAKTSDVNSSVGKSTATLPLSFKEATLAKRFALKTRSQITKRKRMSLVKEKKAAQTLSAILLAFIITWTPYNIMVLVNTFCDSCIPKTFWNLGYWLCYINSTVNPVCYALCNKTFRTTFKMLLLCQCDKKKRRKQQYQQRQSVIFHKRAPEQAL

## N#CC[N+]12CC[C@@]34c5ccccc5N5C(=O)C[C@@H]6OCC=C(C1)[C@H](C[C@@H]32)[C@@H]6[C@H]54 (stereo not given in full)
[1]
  Cooperativity: 2
[2]
  Affinity: < 4.4
[3]
  Cooperativity: > 2
[4]
  Cooperativity: 0.8
[5]
  Affinity: 4.8
[6]
  Affinity: < 4
[7]
  Affinity: < 3.9
[8]
  Cooperativity: > 2
[9]
  Affinity: 5.1
[10]
  Cooperativity: 0.8
[11]
  Affinity: 4.3
[12]
  Affinity: 4.2
[13]
  Cooperativity: < 0.2
[14]
  Cooperativity: 0.8
[15]
  Cooperativity: 2
[16]
  Affinity: 4.5

## O=C1C[C@@H]2OCC=C3C[N+]4(Cc5cccc([N+](=O)[O-])c5)CC[C@]56c7ccccc7N1[C@H]5[C@H]2[C@H]3C[C@@H]64 (stereo not given in full)
[1]
  Cooperativity: 2
[2]
  Affinity: < 5.2
[3]
  Cooperativity: > 2
[4]
  Cooperativity: 0.8
[5]
  Affinity: 5.6
[6]
  Affinity: < 4.9
[7]
  Affinity: < 4.7
[8]
  Cooperativity: > 2
[9]
  Affinity: 6
[10]
  Cooperativity: 0.8
[11]
  Affinity: 5.1
[12]
  Affinity: 4.8
[13]
  Cooperativity: 0.8
[14]
  Cooperativity: 0.8
[15]
  Cooperativity: 2
[16]
  Affinity: < 5.4

## CCC[N+]12CC[C@@]34c5ccccc5N5C(=O)C[C@@H]6OCC=C(C1)[C@H](C[C@@H]32)[C@@H]6[C@H]54 (stereo not given in full)
[1]
  Cooperativity: 0.8
[2]
  Affinity: 5.2
[3]
  Cooperativity: 0.8
[4]
  Cooperativity: < 0.2
[5]
  Affinity: 4.9
[6]
  Affinity: 5.2
[7]
  Affinity: 5
[8]
  Cooperativity: 2
[9]
  Affinity: 5.5
[10]
  Cooperativity: < 0.2
[11]
  Affinity: 4.8
[12]
  Affinity: 4.5
[13]
  Cooperativity: < 0.2
[14]
  Cooperativity: < 0.2
[15]
  Cooperativity: 0.8
[16]
  Affinity: 5.2

## N[N+]12CC[C@@]34c5ccccc5N5C(=O)C[C@@H]6OCC=C(C1)[C@H](C[C@@H]32)[C@@H]6[C@H]54 (stereo not given in full)
[1]
  Cooperativity: 2
[2]
  Affinity: < 4.4
[3]
  Cooperativity: > 2
[4]
  Cooperativity: 0.8
[5]
  Affinity: 4.9
[6]
  Affinity: 4.3
[7]
  Affinity: < 4.4
[8]
  Cooperativity: > 2
[9]
  Affinity: 5.4
[10]
  Cooperativity: 0.8
[11]
  Affinity: 4.7
[12]
  Affinity: 4.5
[13]
  Cooperativity: 0.8
[14]
  Cooperativity: 0.8
[15]
  Cooperativity: 2
[16]
  Affinity: < 4.8

## C#CC[N+]12CC[C@@]34c5ccccc5N5C(=O)C[C@@H]6OCC=C(C1)[C@H](C[C@@H]32)[C@@H]6[C@H]54 (stereo not given in full)
[1]
  Cooperativity: 0.8
[2]
  Affinity: 4.8
[3]
  Cooperativity: 2
[4]
  Cooperativity: 0.8
[5]
  Affinity: 5
[6]
  Affinity: 5.2
[7]
  Affinity: 4.7
[8]
  Cooperativity: 2
[9]
  Affinity: 5.4
[10]
  Cooperativity: < 0.2
[11]
  Affinity: 4.7
[12]
  Affinity: 4.5
[13]
  Cooperativity: < 0.2
[14]
  Cooperativity: < 0.2
[15]
  Cooperativity: 0.8
[16]
  Affinity: 5.2
